Hit rate of the full screen: of about 330,000 compounds, about 2,000 (0.61%) were called active. Only a selection was taken, and actives are over-represented in it overall. A number with no mark means an inactive call.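 How the source made its calls: active means inhibition above that plate's mean sample inhibition plus 3 SD (cut at about 26% in these data); inactive means the rest.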

One may read the inhibition as the drop in the measured response relative to a control, in per cent.

The nature of the experiment: nonselective Gq signaling inhibition in CHO cells – cell-based, fluorescence, Fluo-8 calcium dye, counter-screen for OX1R antagonist project, primary screen (AID 463079).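 Further: 0% = ATP-challenged DMSO wells and 100% = DMSO wells without ATP.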 The note with it: parental CHO-K1, ATP-induced calcium, Fluo-8 fluorescence; at 5.6 µM; stronger effect = higher value. The gist of the method: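 Test system: untransfected parental CHO cell line; also added: ATP stimulus; dosing: 5.6 µM, single dose; signal: calcium-sensitive Fluo-8 fluorescence; measure: percent inhibition of ATP-evoked calcium rise, normalized to controls; benchmarks: low control ATP plus DMSO, high control DMSO only; replication: one well per compound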
A general note: The purpose of a counterscreen is to sort out artefacts and off-target activity.
As for `CC[C@]12c3[nH]c4ccc(OC)cc4c3CCN1C(=O)C(CC(=O)NCc1ccco1)C[C@@H]2C(=O)N1CCN(C(=O)C2CC2)CC1` (stereo not given in full), the inhibition was -3.18%.
Consider `CCN(CC)S(=O)(=O)c1ccc(N(C)Cc2cccc(OC)c2OC)nc1`, for which the inhibition was 28.5%.
Consider `Cc1cc(N=Nc2ccc3ccccc3c2)ccc1O`, for which the inhibition is 14.3%.
The same measure for `CC(C)CC(CCc1ccccc1)OS(N)(=O)=O` (stereo not given): -9.01%; for `Cc1ccc(CN(Cc2cccnc2)C(=S)Nc2cc(Cl)ccc2C)cc1`: 64.7% (active); for `COc1ccccc1N1CCN(C(=O)CSc2ncnc3c2cnn3-c2ccc(C)c(C)c2)CC1`: -14.4%.
The same measure for `CCOC(=O)Cc1cc(=O)[nH]c(=O)[nH]1`: -1.68%.
Turning to `Cc1ccc(-n2[nH]c(C)c(/C=N/NC(=O)c3cccc([N+](=O)[O-])c3)c2=O)cc1C`, the inhibition is -2.1%.
Regarding `C/C(=N\NC(=O)c1ccc(CSc2nc(C)cc(C)n2)cc1)C1CCCCC1`, the inhibition was -15.5%.
With `Cc1oc2c(F)c(F)c(F)c(F)c2c1S(=O)(=O)Nc1cccc(C(F)(F)F)c1`, the inhibition was 42.3% (active).
In the case of `Cc1cccn2c(=O)c(/C=C(\C#N)C(N)=O)c(N3CCCCCC3)nc12`, the inhibition is -34.3%.
As for `CC1(C)Cc2c(cnn2-c2cccc(F)c2)C(NC(=O)c2cc[n+]([O-])cc2)C1` (stereo not given), the inhibition was -5.88%.
On to `Cc1cc(C(=O)NC2CC(C)(C)Cc3c2cnn3-c2ccccc2)n[nH]1` (stereo not given), for which the inhibition is -10.2%.
In the case of `O=C(CO/N=C/c1ccccc1O)NNC(=O)c1ccccc1Cl`, the inhibition was 2.58%.
The same measure for `CCN1/C(=C/c2ccc3ccc(C)cc3[n+]2CC)Sc2ccccc21`: 80.2% (active); for `COc1ccc(-n2c(C)cc(C(=O)COC(=O)c3cc(OC)c(OC)cc3NC(=O)c3cccs3)c2C)cc1`: -15.5%; for `CC(c1ccccn1)N(C)C(=O)c1ccc2nc(Cc3cccc(Cl)c3)oc2c1` (stereo not given): -18.4%.
The same measure for `CCOC1CCCCC1NS(=O)(=O)c1ccc(Cl)cc1` (stereo not given): -18.7%; for `Cc1nn(C)cc1N1C(=O)c2cccc3c(N)ccc(c23)C1=O`: 36.8% (active).
Turning to `CCn1c(CSCc2c(Cl)cccc2Cl)n[nH]c1=S`, the inhibition is 4.32%.
As for `O=C(NC(=S)NC1CCSC1=O)c1ccccc1F` (stereo not given), the inhibition is -7.55%.
The same measure for `CNS(=O)(=O)c1ccc(C(=O)NCC(=O)NCCc2ccc3c(c2)OCCO3)cc1`: -17.8%; for `Cc1ccccc1OCC(=O)Nc1ccc2c(c1)ncn2C`: 17.8%; for `CCSc1nsc(NC(=O)Nc2cccc(C(C)=O)c2)n1`: 66.5% (active).
For `O=c1c2ccccc2nc2n1C(CSc1ccc(F)cc1)CN2` (stereo not given), the inhibition is -3.49%.
With `O=C1c2ccccc2C(=O)N1CCC#Cc1ccc2cc(C3(O)CCCCC3)oc(=O)c2c1`, the inhibition is -14.2%.
As for `NC(=O)c1ccc(-c2csnn2)cc1`, the inhibition is -15.6%.
As for `Cc1cccc(C)c1NC(=O)CNC(=O)c1c(C)nn(-c2ccccc2)c1C`, the inhibition was 9.7%.
The same measure for `CC(=O)NCC(=O)NC1CCCc2c1cnn2-c1ccccc1F` (stereo not given): 10.8%.
The same measure for `Cc1ccc(O/C=C2\OC(=O)c3ccccc32)cc1`: 3.04%; for `COc1cccc(CC(=O)Nc2nc(-c3ccc(OC)c(OC)c3)cs2)c1`: 50.6% (active); for `OCC[C@H]1C[C@@H](O)[C@H](O)[C@@]2(OCCc3ccccc32)O1`: -2.14%.
In the case of `CCc1ccccc1N1C(=O)C2C3CC(=O)C(c4ccccc43)C2C1=O` (stereo not given), the inhibition was 29.8% (active).
The same measure for `Cc1nn(C)cc1C(=O)c1ccccc1`: -6.65%.
The same measure for `O=C(c1ccc(Br)o1)N1CCN(CCOc2ccccc2)CC1`: -7.03%.
The same measure for `CC(=O)c1cccc(OCc2cc(C(=O)NC(C)Cc3cccnc3)no2)c1` (stereo not given): -20%; for `COc1ccc(CNc2nccs2)cc1`: -0.35%; for `Cc1nc(CNS(=O)(=O)c2ccc(Oc3ccccc3)cc2)cs1`: 44.4% (active).
Take `CC(=O)Nc1ccc(S(=O)(=O)NCCC(=O)N2CCN(c3ccccc3Cl)CC2)cc1`: the inhibition is -3.47%.
The same measure for `Cc1cc(C)n(CCC(=O)N2CCN(S(=O)(=O)c3ccc(C)c(C)c3)CC2)n1`: -19%.
The same measure for `CCN1CCN(c2ccc(NC(=O)c3cnccn3)cc2)CC1`: -2.98%; for `S=C(NCC1COc2ccccc2O1)Nc1ccc(Br)cc1` (stereo not given): 1.75%; for `CCC(=C/c1sc2ccc3ccccc3c2[n+]1C)/C=C1\Sc2ccc3ccccc3c2N1C`: 79.9% (active).
As for `COc1ccc(C)cc1S(=O)(=O)N1CCN(S(=O)(=O)c2cc(C(=O)O)ccc2C)CC1`, the inhibition was -11.5%.
As for `CC(C)OCCCNc1ncnc2c1[nH]c1ccc(F)cc12`, the inhibition is 58.6% (active).
The same measure for `O=C(COC(=O)c1ncc(Cl)c(Cl)c1Cl)NCc1cccs1`: -15.5%; for `CN1CCc2nc(SC(C(=O)O)c3ccccc3)c(C#N)c(-c3cccs3)c2C1` (stereo not given): -2.58%; for `CC(C)(C)C(=O)NNC(=O)c1ccc(Oc2cc(Cl)cc(Cl)c2)o1`: 0.38%.
As for `O=C(Nc1cccc([N+](=O)[O-])c1)c1ccc2c(c1)OCO2`, the inhibition is -1.24%.
`CC(=O)c1ccc(NC(=S)NC(=O)CC(C)C)cc1`: the inhibition is 7.82%.
The same measure for `C=C(Br)CN1CCN(CC(=C)Br)CC1`: 4.29%; for `CCOC(=O)CC1C(=O)NCCN1c1nc2c(C)cccn2c(=O)c1/C=C1\SC(=S)N(C(C)CC)C1=O` (stereo not given): 54.2% (active); for `CC(NC(=S)Nc1ccc(OC(F)F)cc1)c1ccc(F)cc1` (stereo not given): 14.7%.
The same measure for `O=C(N/C(=C\c1ccc(F)cc1)C(=O)N1CCCCCC1)c1ccccc1`: -14%.
The same measure for `CN(C)C(=O)CCc1ccc2c3c([nH]c2c1)[C@]1(CCc2ccccc2)[C@@H](C(=O)N2CCCCC2)C[C@H](CC(=O)NCCC2=CCCCC2)C(=O)N1CC3`: -31.7%.

These data come from PubChem BioAssay AID463079 (The Scripps Research Institute Molecular Screening Center, 2010).
